{"source": "paper PMC7684530", "about": "(European Journal of Medicinal Chemistry, 2020)", "note": "“Also recorded” adds a separate entry of the source.", "data": [{"biological_target": "T1, PqsR (Pseudomonas aeruginosa, UniProt Q9I4X0)", "T1 sequence (Q9I4X0 1-332)": "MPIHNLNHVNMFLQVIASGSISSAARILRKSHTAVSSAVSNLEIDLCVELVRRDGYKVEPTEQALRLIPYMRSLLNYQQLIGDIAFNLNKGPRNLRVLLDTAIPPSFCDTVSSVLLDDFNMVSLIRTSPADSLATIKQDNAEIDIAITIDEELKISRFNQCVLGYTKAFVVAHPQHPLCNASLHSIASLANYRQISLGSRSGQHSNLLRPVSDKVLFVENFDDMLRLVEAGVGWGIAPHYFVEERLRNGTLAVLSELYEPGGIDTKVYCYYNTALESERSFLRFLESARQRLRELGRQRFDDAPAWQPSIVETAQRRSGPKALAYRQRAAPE", "test": "PqsR bioreporter assay", "assay_type": "cell-based, Pseudomonas aeruginosa PAO1-L", "details": "ratio of IC50 values, strain PAO1-L", "in_short": "(§1)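 Dose-response of the PAO1-L mCTX:PpqsA-lux reporter. Ten compound concentrations in LB came from two tenfold dilution series and were mixed 1:1 with PAO1-L diluted to OD600 0.02, giving final 31.6 μM to 1 nM, in triplicate. The plate was kinetically read at 37 °C over 24 h for OD600 and luminescence every 30 min. Values were taken at the luminescence peak (8–9 h), and log concentration was plotted against RLU/OD600.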", "values": [{"smiles": "CC(C)(C)c1nc(Cn2cnc3ccc(Cl)cc3c2=O)cs1", "note": "[Compound 12, 3-((2-(Tert-butyl)thiazol-4-yl)methyl)-6-chloroquinazolin-4(3H)-one]", "activity in PAO1-L compared with 32": "seven-fold stronger activity"}]}, {"biological_target": "T1, PqsR", "test": "PqsR bioreporter assay", "assay_type": "cell-based, Pseudomonas aeruginosa PAO1-L", "details": "read-out: IC50 value in PAO1-L", "in_short": "as §1", "units": {"activity": "%"}, "values": [{"smiles": "Cc1nc(Cn2cnc3ccc(Cl)cc3c2=O)cs1", "note": "[Compound 8, 6-Chloro-3-((2-methylthiazol-4-yl)methyl)quinazolin-4(3H)-one]", "activity": "> 50"}, {"smiles": "O=c1c2cc(Cl)ccc2ncn1Cc1csc(C(F)(F)F)n1", "note": "[Compound 9, 6-Chloro-3-((2-(trifluoromethyl)thiazol-4-yl)methyl)quinazolin-4(3H)-one]", "activity": "> 50"}, {"smiles": "CCc1nc(Cn2cnc3ccc(Cl)cc3c2=O)cs1", "note": "[Compound 10, 6-Chloro-3-((2-ethylthiazol-4-yl)methyl)quinazolin-4(3H)-one]", "activity": "> 50"}, {"smiles": "N#CCc1nc(Cn2cnc3ccc(Cl)cc3c2=O)cs1", "note": "[Compound 11, 2-(4-((6-Chloro-4-oxoquinazolin-3(4H)-yl)methyl)thiazol-2-yl)acetonitrile]", "activity": "> 50"}, {"smiles": "O=c1c2cc(Cl)ccc2ncn1Cc1csc(-c2ccc([N+](=O)[O-])cc2)n1", "note": "[Compound 23, 6-Chloro-3-((2-(4-nitrophenyl)thiazol-4-yl)methyl)quinazolin-4(3H)-one]", "activity": "> 50"}, {"smiles": "COCCNc1nc(Cn2cnc3ccc(Cl)cc3c2=O)cs1", "note": "[Compound 24, 6-Chloro-3-((2-((2-methoxyethyl)amino)thiazol-4-yl)methyl)quinazolin-4(3H)-one]", "activity": "> 50"}, {"smiles": "NC(N)=Nc1nc(Cn2cnc3ccc(Cl)cc3c2=O)cs1", "note": "[Compound 26, 2-(4-((6-Chloro-4-oxoquinazolin-3(4H)-yl)methyl)thiazol-2-yl)guanidine]", "activity": "> 50"}, {"smiles": "CC1CCN(c2ncc(Cn3cnc4ccc(Cl)cc4c3=O)s2)CC1", "note": "[Compound 27, 6-Chloro-3-((2-(4-methylpiperidin-1-yl)thiazol-5-yl)methyl)quinazolin-4-(3H)-one]", "activity": "> 50"}, {"smiles": "O=c1c2cc(Cl)ccc2ncn1Cc1cnc(NC2CCCCC2)s1", "note": "[Compound 28, 6-Chloro-3-((2-(cyclohexylamino)thiazol-5-yl)methyl)quinazolin-4-(3H)-one]", "activity": "> 50"}, {"smiles": "CN(CCO)c1ncc(Cn2cnc3ccc(Cl)cc3c2=O)s1", "note": "[Compound 29, 6-Chloro-3-((2-(2-hydroxyethyl(methyl)amino)thiazol-5-yl)methyl)quinazolin-4-(3H)-one]", "activity": "> 50"}, {"smiles": "CCCCNc1ncc(Cn2cnc3ccc(Cl)cc3c2=O)s1", "note": "[Compound 30, 3-((2-(Butylamino)thiazol-5-yl)methyl)-6-chloroquinazolin-4(3H)-one]", "activity": "> 50"}, {"smiles": "COCCNc1ncc(Cn2cnc3ccc(Cl)cc3c2=O)s1", "note": "[Compound 31, 6-Chloro-3-((2-((2-methoxyethyl)amino)thiazol-5-yl)methyl)quinazolin-4-(3H)-one]", "activity": "> 50"}, {"smiles": "CCCCCc1nc(Cn2cnc3cc(Cl)ccc3c2=O)cs1", "note": "[Compound 33, 7-Chloro-3-((2-pentylthiazol-4-yl)methyl)quinazolin-4(3H)-one]", "activity": "> 50"}, {"smiles": "O=c1c2cc(Cl)ccc2ncn1Cc1cnc(Cl)s1", "note": "[Compound 34, 6-Chloro-3-((2-chlorothiazol-5-yl)methyl)quinazolin-4(3H)-one]", "activity": "> 50"}, {"smiles": "CC(C)c1ncc(Cn2cnc3ccc(Cl)cc3c2=O)s1", "note": "[Compound 35, 6-Chloro-3-((2-isopropylthiazol-5-yl)methyl)quinazolin-4(3H)-one]", "activity": "> 50"}]}, {"tested_on": "not listed separately", "test": "Solubility in the cytotoxicity test buffer", "assay_type": "physicochemical", "details": "this concentration = 100 μM", "values": [{"smiles": "CCCCCc1nc(Cn2cnc3ccc(Cl)cc3c2=O)cs1", "note": "[Compound 18, 6-Chloro-3-((2-pentylthiazol-4-yl)methyl)quinazolin-4(3H)-one]", "solubility in the test buffer": "neither compound was fully soluble above this concentration"}, {"smiles": "CCCCCCc1nc(Cn2cnc3ccc(Cl)cc3c2=O)cs1", "note": "[Compound 19, 6-Chloro-3-((2-hexylthiazol-4-yl)methyl)quinazolin-4(3H)-one]", "solubility in the test buffer": "neither compound was fully soluble above this concentration"}]}, {"biological_target": "T1, PqsR", "test": "10 μM spot test in the PAO1-L mCTX:PpqsA-lux bioreporter", "assay_type": "cell-based, Pseudomonas aeruginosa PAO1-L", "details": "10 μM ligand concentration", "in_short": "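Single-concentration screen of the PAO1-L mCTX:PpqsA-lux strain in LB. The reporter was grown overnight at 37 °C to OD600 2.0–3.0 and diluted to OD600 0.02. A 20 μM compound solution in LB was mixed 1:1 with the cells (final 10 μM) in at least three wells. OD600 and luminescence were read every 30 min at 37 °C over 24 h. Activity (luminescence/OD600) was taken at the luminescence peak and compared with the DMSO control.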", "values": [{"smiles": "CC(C)c1noc(Cn2cnc3ccc(Cl)cc3c2=O)n1", "note": "[Compound 7]", "activity when screened at 10 μM (in words)": "inactive; also recorded: inactivity"}, {"smiles": "O=c1c2cc(Cl)ccc2ncn1Cc1csc(-c2ccc([N+](=O)[O-])cc2)n1", "note": "[Compound 23, 6-Chloro-3-((2-(4-nitrophenyl)thiazol-4-yl)methyl)quinazolin-4(3H)-one]", "activity when screened at 10 μM (in words)": "inactive"}, {"smiles": "COCCNc1nc(Cn2cnc3ccc(Cl)cc3c2=O)cs1", "note": "[Compound 24, 6-Chloro-3-((2-((2-methoxyethyl)amino)thiazol-4-yl)methyl)quinazolin-4(3H)-one]", "activity when screened at 10 μM (in words)": "no inhibition"}, {"smiles": "NC(N)=Nc1nc(Cn2cnc3ccc(Cl)cc3c2=O)cs1", "note": "[Compound 26, 2-(4-((6-Chloro-4-oxoquinazolin-3(4H)-yl)methyl)thiazol-2-yl)guanidine]", "activity when screened at 10 μM (in words)": "inactive"}, {"smiles": "CCCCCc1nc(Cn2cnc3cc(Cl)ccc3c2=O)cs1", "note": "[Compound 33, 7-Chloro-3-((2-pentylthiazol-4-yl)methyl)quinazolin-4(3H)-one]", "activity when screened at 10 μM (in words)": "inactive"}, {"smiles": "CC(C)c1ncc(Cn2cnc3ccc(Cl)cc3c2=O)s1", "note": "[Compound 35, 6-Chloro-3-((2-isopropylthiazol-5-yl)methyl)quinazolin-4(3H)-one]", "activity when screened at 10 μM (in words)": "inactive; also recorded: inactivity"}]}, {"tested_on": "A549 lung epithelial cells", "test": "Cytotoxicity", "assay_type": "cell-based, human", "details": "0.1 to 100 μM, 16 h", "units": {"cytotoxic concentration (no significant toxicity up to; LD50 not reached)": "µM"}, "values": [{"smiles": "CCCCCc1nc(Cn2cnc3ccc(Cl)cc3c2=O)cs1", "note": "[Compound 18, 6-Chloro-3-((2-pentylthiazol-4-yl)methyl)quinazolin-4(3H)-one]", "cytotoxic concentration (no significant toxicity up to; LD50 not reached)": "> 100"}, {"smiles": "CCCCCCc1nc(Cn2cnc3ccc(Cl)cc3c2=O)cs1", "note": "[Compound 19, 6-Chloro-3-((2-hexylthiazol-4-yl)methyl)quinazolin-4(3H)-one]", "cytotoxic concentration (no significant toxicity up to; LD50 not reached)": "> 100"}]}]}
